Laboratory results reported in ChEMBL document CHEMBL5537160, “Design, Synthesis, Pharmacology, and In Silico Studies of (1S,2S,3S)-2-((S)-Amino(carboxy)methyl)-3-(carboxymethyl)cyclopropane-1-carboxylic Acid (LBG30300): A Picomolar Potency Subtype-Selective mGlu2 Receptor Agonist” (J Med Chem, 2024).
The source made the active and inactive calls. The rule behind the calls is not given here.

Tests used:
[1] = target: T1, Metabotropic glutamate receptor 2 (Rattus norvegicus, UniProt P31421); test: Agonist activity at rat mGlu2; type: functional
T1 sequence (P31421 whole entry): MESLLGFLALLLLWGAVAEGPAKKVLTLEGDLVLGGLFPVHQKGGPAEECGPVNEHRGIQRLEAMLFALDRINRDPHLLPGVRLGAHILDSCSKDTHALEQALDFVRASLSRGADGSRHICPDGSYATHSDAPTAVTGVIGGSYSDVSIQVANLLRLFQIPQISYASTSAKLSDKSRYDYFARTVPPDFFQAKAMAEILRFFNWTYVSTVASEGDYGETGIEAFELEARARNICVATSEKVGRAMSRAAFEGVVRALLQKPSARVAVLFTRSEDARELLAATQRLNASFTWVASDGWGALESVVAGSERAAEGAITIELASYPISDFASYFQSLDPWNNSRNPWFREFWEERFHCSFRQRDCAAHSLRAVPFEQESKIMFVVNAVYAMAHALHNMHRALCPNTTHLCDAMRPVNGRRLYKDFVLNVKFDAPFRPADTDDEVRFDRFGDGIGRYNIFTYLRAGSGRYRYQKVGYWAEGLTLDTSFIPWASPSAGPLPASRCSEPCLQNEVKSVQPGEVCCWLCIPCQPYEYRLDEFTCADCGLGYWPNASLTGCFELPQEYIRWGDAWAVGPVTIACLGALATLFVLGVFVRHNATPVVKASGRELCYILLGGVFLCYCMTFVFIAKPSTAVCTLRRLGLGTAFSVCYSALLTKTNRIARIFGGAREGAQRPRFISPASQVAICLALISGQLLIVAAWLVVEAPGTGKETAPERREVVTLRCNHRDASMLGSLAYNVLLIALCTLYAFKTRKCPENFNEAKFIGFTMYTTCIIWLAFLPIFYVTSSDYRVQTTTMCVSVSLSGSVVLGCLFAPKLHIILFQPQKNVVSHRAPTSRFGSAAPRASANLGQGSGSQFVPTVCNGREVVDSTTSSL

[2] = target: T2, Metabotropic glutamate receptor 3 (Rattus norvegicus, UniProt P31422); test: Agonist activity at rat mGlu3; type: functional
T2 sequence (P31422 whole entry): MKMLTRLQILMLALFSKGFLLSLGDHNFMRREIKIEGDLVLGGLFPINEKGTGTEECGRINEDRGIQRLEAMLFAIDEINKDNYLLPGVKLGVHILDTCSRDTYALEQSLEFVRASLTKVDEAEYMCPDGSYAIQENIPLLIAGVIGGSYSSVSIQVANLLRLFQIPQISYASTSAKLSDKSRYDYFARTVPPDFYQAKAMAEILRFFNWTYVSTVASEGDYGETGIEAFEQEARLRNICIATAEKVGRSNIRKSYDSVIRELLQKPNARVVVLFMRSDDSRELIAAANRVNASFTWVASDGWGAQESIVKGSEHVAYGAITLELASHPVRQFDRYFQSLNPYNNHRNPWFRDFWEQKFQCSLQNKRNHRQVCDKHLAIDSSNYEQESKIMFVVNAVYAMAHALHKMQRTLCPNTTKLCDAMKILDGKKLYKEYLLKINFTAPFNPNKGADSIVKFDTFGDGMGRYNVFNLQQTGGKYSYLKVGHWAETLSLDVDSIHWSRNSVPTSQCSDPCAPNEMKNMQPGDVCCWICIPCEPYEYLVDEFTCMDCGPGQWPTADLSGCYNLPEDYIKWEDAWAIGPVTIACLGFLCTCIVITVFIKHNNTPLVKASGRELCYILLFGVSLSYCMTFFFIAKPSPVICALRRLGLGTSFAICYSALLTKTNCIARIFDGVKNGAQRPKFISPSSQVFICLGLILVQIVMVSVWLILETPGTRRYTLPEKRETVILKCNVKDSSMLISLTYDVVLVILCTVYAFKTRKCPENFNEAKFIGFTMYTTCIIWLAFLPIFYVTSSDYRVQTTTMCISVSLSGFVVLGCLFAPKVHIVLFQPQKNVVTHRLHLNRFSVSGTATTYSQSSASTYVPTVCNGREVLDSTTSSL

[3] = target: T2, Metabotropic glutamate receptor 3; test: Agonist activity at SNAP tagged rat mGlu3 transfected HEK293 cells preincubated with antagonist LY-341495 followed by compound addition by TR-FRET assay; type: functional, cell-based
[4] = target: T1, Metabotropic glutamate receptor 2; test: Agonist activity at SNAP tagged rat mGlu2 transfected HEK293 cells by TR-FRET assay; type: functional, cell-based; details: read-out: EC50
[5] = target: Metabotropic glutamate receptor 8 (Rattus norvegicus, UniProt P70579); test: Agonist activity at rat mGlu8 transfected in HEK293 cells co-transfected with chimeric Gqi9 incubated for 30 mins by IP-one HTRF assay; type: functional, cell-based
Chain of Metabotropic glutamate receptor 8 (P70579 whole entry): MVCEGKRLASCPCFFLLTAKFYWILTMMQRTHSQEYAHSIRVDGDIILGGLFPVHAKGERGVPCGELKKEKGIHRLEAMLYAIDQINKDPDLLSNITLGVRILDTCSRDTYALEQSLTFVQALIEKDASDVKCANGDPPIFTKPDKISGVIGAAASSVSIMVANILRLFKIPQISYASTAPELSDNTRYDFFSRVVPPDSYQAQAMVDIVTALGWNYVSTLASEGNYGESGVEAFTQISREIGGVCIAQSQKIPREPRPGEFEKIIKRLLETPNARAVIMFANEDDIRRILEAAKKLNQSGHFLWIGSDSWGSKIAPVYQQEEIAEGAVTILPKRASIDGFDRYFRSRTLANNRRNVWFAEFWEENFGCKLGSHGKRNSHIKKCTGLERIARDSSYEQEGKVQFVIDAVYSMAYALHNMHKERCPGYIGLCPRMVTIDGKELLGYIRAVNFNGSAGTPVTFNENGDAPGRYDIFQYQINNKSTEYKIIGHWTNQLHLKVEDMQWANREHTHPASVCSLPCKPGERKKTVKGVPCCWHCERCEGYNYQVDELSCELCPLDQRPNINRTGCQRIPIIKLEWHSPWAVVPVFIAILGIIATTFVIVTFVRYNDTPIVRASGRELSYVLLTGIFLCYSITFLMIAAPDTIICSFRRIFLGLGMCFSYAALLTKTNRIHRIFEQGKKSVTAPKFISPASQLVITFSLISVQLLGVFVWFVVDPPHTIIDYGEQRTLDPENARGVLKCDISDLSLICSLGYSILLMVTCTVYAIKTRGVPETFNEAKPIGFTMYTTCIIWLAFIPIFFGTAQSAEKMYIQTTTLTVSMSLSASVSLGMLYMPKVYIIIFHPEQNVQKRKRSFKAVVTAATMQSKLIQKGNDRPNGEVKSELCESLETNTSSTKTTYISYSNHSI
Procedure, shortened: (§1)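 Rat group II/III receptor co-electroporated into HEK293 with chimeric Gqi9 and EAAC1 transporter, serum-free medium ≥2 h pre-assay. At 24 h post-transfection, Krebs wash, then 30 min compound exposure with 50 mM LiCl. IP1 accumulation quantified by HTRF kit, at least duplicate runs, mean of 2–5 experiments.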

[6] = target: Metabotropic glutamate receptor 7 (Rattus norvegicus) (UniProt P35400); test: Agonist activity at rat mGlu7 transfected in HEK293 cells co-transfected with chimeric Gqi9 at 3000 uM incubated for 30 mins by IP-one HTRF assay relative to control; type: functional, cell-based; details: filed as agonist
Chain of Metabotropic glutamate receptor 7 (Rattus norvegicus) (P35400 whole entry): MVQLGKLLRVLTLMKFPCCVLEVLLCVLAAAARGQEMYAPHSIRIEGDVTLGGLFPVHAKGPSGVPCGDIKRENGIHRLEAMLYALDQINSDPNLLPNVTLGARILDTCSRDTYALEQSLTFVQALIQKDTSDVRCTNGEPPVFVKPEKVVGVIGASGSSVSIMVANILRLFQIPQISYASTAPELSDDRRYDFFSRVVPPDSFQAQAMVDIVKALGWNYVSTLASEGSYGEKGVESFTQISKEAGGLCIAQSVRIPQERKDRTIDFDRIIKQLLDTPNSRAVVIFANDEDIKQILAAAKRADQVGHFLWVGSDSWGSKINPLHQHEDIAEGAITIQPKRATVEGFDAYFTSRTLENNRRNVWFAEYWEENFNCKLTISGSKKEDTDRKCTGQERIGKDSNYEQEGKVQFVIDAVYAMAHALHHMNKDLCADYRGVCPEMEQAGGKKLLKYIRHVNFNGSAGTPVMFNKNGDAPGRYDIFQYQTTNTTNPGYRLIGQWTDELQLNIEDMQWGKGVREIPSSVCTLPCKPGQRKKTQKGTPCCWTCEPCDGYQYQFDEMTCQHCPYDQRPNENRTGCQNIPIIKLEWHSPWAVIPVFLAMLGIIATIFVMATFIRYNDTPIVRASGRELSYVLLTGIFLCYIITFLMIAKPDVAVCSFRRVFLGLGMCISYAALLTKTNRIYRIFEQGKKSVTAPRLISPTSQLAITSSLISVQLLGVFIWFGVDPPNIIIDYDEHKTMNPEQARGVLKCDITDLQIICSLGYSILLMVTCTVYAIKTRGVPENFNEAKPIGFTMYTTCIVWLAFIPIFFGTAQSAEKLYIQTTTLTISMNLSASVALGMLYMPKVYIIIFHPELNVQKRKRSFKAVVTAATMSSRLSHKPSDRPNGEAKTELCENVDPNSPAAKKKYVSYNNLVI
Procedure, shortened: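 Rat receptor was co-electroporated into HEK293 cells with chimeric Gqi9, for phospholipase C coupling, and with the EAAC1 Glu transporter. Cells were seeded on polyornithine at 150 000 cells/well and moved to serum-free Glutamax DMEM ≥2 h before assay. At 24 h cells were washed in Krebs buffer and given compound at 3000 μM with 50 mM LiCl for 30 min. IP1 measured by HTRF kit; response expressed as % of control; ≥ duplicates.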

[7] = target: Metabotropic glutamate receptor 2 (Rattus norvegicus) (UniProt P31421); test: Antagonist activity at rat mGlu2 transfected in HEK293 cells co-transfected with chimeric Gqi9 incubated for 30 mins by IP-one HTRF assay; type: functional, cell-based
[8] = target: Metabotropic glutamate receptor 4 (Rattus norvegicus) (UniProt P31423); test: Antagonist activity at rat mGlu4 transfected in HEK293 cells co-transfected with chimeric Gqi9 incubated for 30 mins by IP-one HTRF assay; type: functional, cell-based; procedure, shortened: as §1
[9] = target: Metabotropic glutamate receptor 5 (Rattus norvegicus) (UniProt P31424); test: Antagonist activity at rat mGlu5 transfected in HEK293 cells by IP-one HTRF assay; type: functional, cell-based
Chain of Metabotropic glutamate receptor 5 (Rattus norvegicus) (P31424 21-1203 limits assumed): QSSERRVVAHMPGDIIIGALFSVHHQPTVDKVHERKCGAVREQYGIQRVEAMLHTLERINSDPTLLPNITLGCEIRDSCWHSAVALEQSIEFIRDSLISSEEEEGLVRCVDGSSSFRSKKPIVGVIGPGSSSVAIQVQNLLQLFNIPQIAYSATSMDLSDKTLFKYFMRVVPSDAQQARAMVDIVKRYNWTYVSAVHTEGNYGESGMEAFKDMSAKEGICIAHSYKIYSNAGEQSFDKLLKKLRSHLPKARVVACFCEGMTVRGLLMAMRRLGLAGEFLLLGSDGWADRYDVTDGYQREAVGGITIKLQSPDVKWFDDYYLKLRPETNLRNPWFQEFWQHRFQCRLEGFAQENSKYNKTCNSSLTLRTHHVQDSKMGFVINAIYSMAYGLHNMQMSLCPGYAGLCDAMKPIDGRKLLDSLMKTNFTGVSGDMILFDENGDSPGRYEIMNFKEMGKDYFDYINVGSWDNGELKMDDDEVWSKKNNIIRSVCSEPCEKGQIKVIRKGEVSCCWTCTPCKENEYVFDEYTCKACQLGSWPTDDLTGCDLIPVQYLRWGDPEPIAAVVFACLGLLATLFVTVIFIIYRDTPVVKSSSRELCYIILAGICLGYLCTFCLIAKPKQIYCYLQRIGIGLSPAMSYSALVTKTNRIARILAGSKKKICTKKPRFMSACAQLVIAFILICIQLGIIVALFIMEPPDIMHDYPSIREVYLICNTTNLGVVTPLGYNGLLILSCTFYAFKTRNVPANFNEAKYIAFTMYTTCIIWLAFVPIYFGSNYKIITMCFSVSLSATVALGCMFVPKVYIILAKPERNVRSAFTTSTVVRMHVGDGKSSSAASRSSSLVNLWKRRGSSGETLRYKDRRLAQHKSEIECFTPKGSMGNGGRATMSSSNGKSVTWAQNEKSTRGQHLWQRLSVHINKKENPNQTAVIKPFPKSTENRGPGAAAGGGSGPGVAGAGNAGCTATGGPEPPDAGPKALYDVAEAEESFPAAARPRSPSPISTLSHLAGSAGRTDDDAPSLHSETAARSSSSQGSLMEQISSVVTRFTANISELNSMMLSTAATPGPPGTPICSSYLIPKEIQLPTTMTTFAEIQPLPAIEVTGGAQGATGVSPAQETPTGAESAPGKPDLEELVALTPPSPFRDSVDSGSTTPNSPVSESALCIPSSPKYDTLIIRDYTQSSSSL
Procedure, shortened: (§2)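 HEK293 cells transiently electroporated with rat receptor plasmid plus EAAC1 Glu transporter, plated 150 000 cells/well on polyornithine, serum-free Glutamax DMEM ≥2 h before assay. At 24 h, washed in Krebs buffer and stimulated 30 min with compound in 50 mM LiCl. IP1 read by HTRF, at least duplicates, EC50 from 2–5 experiments.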

[10] = target: Metabotropic glutamate receptor 4 (Rattus norvegicus, UniProt P31423); test: Agonist activity at rat mGlu4 transfected in HEK293 cells co-transfected with chimeric Gqi9 incubated for 30 mins by IP-one HTRF assay; type: functional, cell-based; details: read-out: EC50; procedure, shortened: as §1
[11] = target: Metabotropic glutamate receptor 3 (Rattus norvegicus) (UniProt P31422); test: Antagonist activity at rat mGlu3 transfected in HEK293 cells co-transfected with chimeric Gqi9 incubated for 30 mins by IP-one HTRF assay; type: functional, cell-based
[12] = target: Metabotropic glutamate receptor 6 (Rattus norvegicus) (UniProt P35349); test: Antagonist activity at rat mGlu6 transfected in HEK293 cells co-transfected with chimeric Gqi9 incubated for 30 mins by IP-one HTRF assay; type: functional, cell-based; procedure, shortened: as §1
[13] = target: Metabotropic glutamate receptor 8 (Rattus norvegicus) (UniProt P70579); test: Antagonist activity at rat mGlu8 transfected in HEK293 cells co-transfected with chimeric Gqi9 incubated for 30 mins by IP-one HTRF assay; type: functional, cell-based; procedure, shortened: as §1
Chain of Metabotropic glutamate receptor 8 (Rattus norvegicus) (P70579 whole entry): as the sequence (P70579 whole entry) above

[14] = target: Metabotropic glutamate receptor 6 (Rattus norvegicus, UniProt P35349); test: Agonist activity at rat mGlu6 transfected in HEK293 cells co-transfected with chimeric Gqi9 incubated for 30 mins by IP-one HTRF assay; type: functional, cell-based; details: read-out: pEC50 (converted); procedure, shortened: as §1
[15] = target: Metabotropic glutamate receptor 7 (Rattus norvegicus) (UniProt P35400); test: Antagonist activity at rat mGlu7 transfected in HEK293 cells co-transfected with chimeric Gqi9 incubated for 30 mins by IP-one HTRF assay; type: functional, cell-based; procedure, shortened: as §1
[16] = target: Metabotropic glutamate receptor 1 (Rattus norvegicus) (UniProt P23385); test: Antagonist activity at rat mGlu1 transfected in HEK293 cells by IP-one HTRF assay; type: functional, cell-based; procedure, shortened: as §2
[17] = target: T2, Metabotropic glutamate receptor 3; test: Agonist activity at rat mGlu3 transfected in HEK293 cells assessed as inositol phosphate accumulation; type: functional, cell-based

Which results are given for N[C@H](C(=O)O)[C@H]1[C@@H](CO)[C@@H]1C(=O)O?
EC50 [1]: 4 nM; EC50 [2]: 7 nM

What does the source list for COc1cccc(C(=O)N[C@H]2C[C@@](N)(C(=O)O)[C@@H]3[C@@H](C(=O)O)[C@@H]32)c1?
EC50 [3]: 32 nM; EC50 [4]: 2820 nM

Which results are given for N[C@@H](CCP(=O)(O)O)C(=O)O?
EC50 ([5]; read-out: EC50): 290 nM; EC50 ([5]; read-out: pEC50 (converted)): 174 nM; Activity [6]: 100%; Activity [7]: inactive; Activity [8]: inactive; Activity [9]: inactive; EC50 [10]: 180 nM; Activity [11]: inactive; Activity [12]: inactive; Activity [13]: inactive; EC50 [14]: 2290 nM; Activity [15]: inactive; Activity [16]: inactive

How did the EC50 [17] turn out when N[C@H](C(=O)O)C1[C@@H](C(=O)O)[C@@H]1C(=O)O (stereo partly drawn) was run?
Its EC50 is 90 nM.
